Measured values taken from ChEMBL document CHEMBL1145070, “Potent, small-molecule inhibitors of human mast cell tryptase. Antiasthmatic action of a dipeptide-based transition-state analogue containing a benzothiazole ketone” (J Med Chem, 2003).
Active and inactive are the calls of the source.

Columns and labels:
Tryptase beta-1 [1] = molecular target: T1, Tryptase beta-1 (Homo sapiens, UniProt Q15661); assay: In vitro inhibition of human Tryptase beta.
Target sequence in this assay (Q15661 whole entry): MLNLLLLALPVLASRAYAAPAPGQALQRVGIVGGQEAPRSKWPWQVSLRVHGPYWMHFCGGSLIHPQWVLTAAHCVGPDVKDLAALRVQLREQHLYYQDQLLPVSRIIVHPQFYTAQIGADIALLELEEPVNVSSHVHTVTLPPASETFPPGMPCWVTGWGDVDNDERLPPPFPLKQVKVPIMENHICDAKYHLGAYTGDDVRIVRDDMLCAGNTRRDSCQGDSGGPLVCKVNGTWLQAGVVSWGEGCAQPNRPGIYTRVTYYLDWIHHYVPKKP

[2] = system: Cationic trypsin (Bos taurus); assay: Beta-Trypsin inhibitory activity of compound was determined; NA= not active (<10% inhibition at 100 uM)
Tryptase beta-1 [3] = molecular target: T1, Tryptase beta-1; assay: Inhibitory activity of compound was determined against human Tryptase beta; NA= not active (<10% inhibition at 100 uM)
Method in brief: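 β-Tryptase chromogenic assay, with absorbance read at 405 nm at 37 °C for 30 min after enzyme addition. […] Percent inhibition came from initial slopes versus the no-inhibitor control, fitted with a four-parameter logistic model.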
Target sequence in this assay (Q15661 31-275 limits assumed): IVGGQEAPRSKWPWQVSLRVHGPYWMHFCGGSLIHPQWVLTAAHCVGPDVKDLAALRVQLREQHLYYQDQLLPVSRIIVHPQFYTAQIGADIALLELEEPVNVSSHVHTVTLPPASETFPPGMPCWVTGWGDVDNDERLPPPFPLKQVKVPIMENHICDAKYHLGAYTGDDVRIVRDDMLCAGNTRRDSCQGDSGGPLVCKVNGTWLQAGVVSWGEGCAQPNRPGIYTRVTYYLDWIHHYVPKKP

[4] = Ratio of Ki value kallikrein to that of Ki value of tryptase
[5] = system: Cationic trypsin (Bos taurus); assay: Ratio of Ki value of bovine trypsin to that of Ki value of tryptase
[6] = Ratio of Ki value plasmin to that of Ki value of tryptase
[7] = molecular target: Thrombin & trypsin (Homo sapiens) (UniProt P00734+P07477+P07478+P35030); assay: Ratio of Ki value thrombin to that of Ki value of tryptase; type: protein assay
Tryptase beta-1 [8] = molecular target: T1, Tryptase beta-1; assay: Inhibitory activity of compound was determined against human Tryptase beta
Target sequence in this assay (Q15661 whole entry): as the sequence (Q15661 whole entry) above

| SMILES | Ki (Tryptase beta-1 [1]) [nM] | other results |
| --- | --- | --- |
| CC(=O)N1CC(=O)C[C@H]1C(=O)N[C@@H](CCCN=C(N)N)C(=O)c1nc2ccccc2s1 | 73 |  |
| CC(=O)N1C[C@H](O)C[C@H]1C(=O)N[C@@H](CCCNC(=N)N)C(=O)c1nc2ccccc2s1 (stereo in doubt; (2S) 6) | 10 |  |
| N=C(N)NCCCC(NC(=O)C1CCCC1)C(=O)c1nc2ccccc2s1 (centres undefined) | 88 |  |
| CC(=O)N1CCC[C@H]1C(=O)NC(CCCN=C(N)N)C(O)c1nc2ccccc2s1 (some centres undefined) |  | NA [2]: inactive; NA (Tryptase beta-1 [3]): inactive |
| CC(=O)N1CCC[C@H]1C(=O)N[C@@H](CCCN=C(N)N)C(=O)c1nc2ccccc2s1 | 19 |  |
| CN[C@H](Cc1ccccc1)C(=O)N1CCC[C@H]1C(=O)N[C@@H](CCCN=C(N)N)C(=O)c1nc2ccccc2s1 | 6.5 |  |
| N=C(N)NCCC[C@H](NC(=O)c1ccc2ccccc2c1O)C(=O)N1CCCC1C(N)=O (some centres undefined) | 330 | Selectivity [4]: > 3000; Selectivity [5]: 0.5; Selectivity [6]: > 3000; Selectivity [7]: 1.3 |
| CC(=O)N1C[C@H](O)C[C@H]1C(=O)N[C@@H](CCCNC(=N)N)C(=O)c1nc2ccccc2s1 | 22 |  |
| CC(=O)N[C@@H](CC(C)C)C(=O)N[C@@H](CCCN=C(N)N)C(=O)c1nc2ccccc2s1 | 41 |  |
| N=C(N)c1ccc2nc(Cc3nc4ccc(C(=N)N)cc4[nH]3)[nH]c2c1 | 140 |  |
| N=C(N)NCCCCC(=O)c1nc2ccccc2s1 |  | NA [2]: inactive; NA (Tryptase beta-1 [3]): inactive |
| CC(=O)N1C[C@H](O)C[C@H]1C(=O)NC(CCCN)C(=O)c1nc2ccccc2s1 (some centres undefined) | 90 |  |
| COS(=O)(=O)N1CCC[C@H]1C(=O)N[C@@H](CCCN=C(N)N)C(=O)c1nc2ccccc2s1 | 33 |  |
| CC(=O)N1CCC[C@@H]1C(=O)N[C@@H](CCCN=C(N)N)C(=O)c1nc2ccccc2s1 | 14000 | IC50 (Tryptase beta-1 [8]): 2 nM |
| N=C(N)NCCC[C@H](NC(=O)[C@@H]1CCCN1Cc1ccccc1)C(=O)c1nc2ccccc2s1 | 250 |  |
| CC(=O)N1C[C@H](O)C[C@H]1C(=O)NC(CCCN=C(N)N)C(=O)c1nccs1 (some centres undefined) | 180 |  |
| CC(=O)N1C[C@H](O)C[C@H]1C(=O)N[C@@H](CCCNC(=N)N)C(=O)c1nc2ccccc2s1 (stereo in doubt; (2R) 6) | 380 |  |
| CC(=O)N1CC[C@H]1C(=O)N[C@@H](CCCN=C(N)N)C(=O)c1nc2ccccc2s1 | 20 |  |
| CCCC(NC(=O)[C@@H]1C[C@@H](O)CN1C(C)=O)C(=O)c1nc2ccccc2s1 (some centres undefined) |  | NA [2]: inactive; NA (Tryptase beta-1 [3]): inactive |
| CC(=O)N1CC=C[C@H]1C(=O)N[C@@H](CCCN=C(N)N)C(=O)c1nc2ccccc2s1 | 38 |  |
| CC(=O)NCC(=O)N[C@@H](CCCN=C(N)N)C(=O)c1nc2ccccc2s1 | 470 |  |
